Assay outcomes from PubChem BioAssay.
CSN deneddyl inh: inhibitors of CSN-mediated cullin deneddylation, primary screen, biochemical, fluorescence polarization, uHTS. COP9 signalosome complex subunit 5 (Homo sapiens), Q92905. Purified CSN, SCF-Nedd8-OG deneddylation. inhibition, % at 12.5 µM. actives 0.38% (n = 360,000). AID 651999, 2013;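 active means pattern-corrected inhibition above about 35%, with an unprinted fluorescence ratio check between 0.5 and 1.5, limit read from the data, passing the limit was not always enough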;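 further: 0% = enzyme with substrate and 100% = substrate without enzyme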
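Material: purified human Csn5 enzyme expressed in HEK293T cells / Medium: Tris buffer pH 7.5, NaCl, DTT, Tween-20, trehalose, ovalbumin / Compound dosing: 12.5 µM single point / Schedule: 90 min incubation of compound, enzyme and substrate at room temperature / Signal: fluorescence polarization of the substrate / Control set: no-enzyme wells high, enzyme-with-substrate wells low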
IDE cell activ: human IDE activators in live cells, primary screen, fluorescence polarization, HEK cells, FAbeta-B substrate; actives 0.073% (n = 340,000); activation, % at 5.96 µM; FAbeta-B cleavage; 0% vehicle, 100% cell-free pure enzyme wells; Insulin-degrading enzyme (Homo sapiens), P14735; AID 493087, 2011;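 active means activation above the mean of all tested compounds plus 3 SD, set per screening campaign, cut at about 17% in these data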
HNF4A DNA FP: change in binding of human HNF4A to DNA, primary screen, biochemical, fluorescence polarization, FITC-DNA. Hepatocyte nuclear factor 4-alpha (Homo sapiens), P41235. 1 h. activity change, % at 10 µM. actives 0.3% (n = 360,000). AID 1224865, 2016; in the data active means activity change above about 30%, passing the limit was not always enough
Target sequence (P41235 whole entry, looked up): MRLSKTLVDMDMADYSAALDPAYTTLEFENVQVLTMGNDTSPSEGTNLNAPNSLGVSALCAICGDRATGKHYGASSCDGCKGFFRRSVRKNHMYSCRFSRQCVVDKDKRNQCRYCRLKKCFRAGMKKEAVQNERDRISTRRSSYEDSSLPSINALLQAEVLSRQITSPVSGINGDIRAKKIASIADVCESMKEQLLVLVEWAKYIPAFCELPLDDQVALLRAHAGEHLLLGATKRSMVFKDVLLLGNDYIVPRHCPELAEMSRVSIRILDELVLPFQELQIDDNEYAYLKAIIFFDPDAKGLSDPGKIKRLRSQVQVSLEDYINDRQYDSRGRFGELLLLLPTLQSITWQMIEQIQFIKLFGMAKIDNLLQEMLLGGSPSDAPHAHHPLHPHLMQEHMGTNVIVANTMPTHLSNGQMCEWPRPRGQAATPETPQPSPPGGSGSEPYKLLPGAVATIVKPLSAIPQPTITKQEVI
IDE inh: human IDE inhibitors in live cells, primary screen, fluorescence polarization, HEK cells, FAbetaB substrate. Insulin-degrading enzyme (Homo sapiens), P14735. FAbetaB cleavage. inhibition, % at 5.59 µM. actives 0.41% (n = 320,000);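 active means percent inhibition above the average of all tested compounds plus 3 SD, set per screening campaign, cut at about 16% in these data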;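 further: IDE supplied by intact live HEK cells; FP after avidin binding of uncleaved biotin substrate so inhibition keeps polarization high; 0% = DMSO wells and 100% = 60 µM reference IDE inhibitor Ii1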
TPT1 inhibitor: Candida albicans TPT1 enzyme inhibitors, primary screen, biochemical, fluorescence polarization; actives 0.81% (n = 300,000); recombinant caTPT1, FP RNA substrate dephosphorylation; tRNA 2'-phosphotransferase TPT1 (Candida albicans SC5314); inhibition, % at 5 µM; AID 1962, 2009;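 active means inhibition above the mean of all tested compounds plus 3 SD, set per screening campaign, cut at about 24% in these data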;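 further: plate controls were DMSO alone for no effect and ferristatin control at 100 nM for full effect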
* = called active by the depositor; nt = no result given. Sampled rows, rich in hits. Any-hit rate of the full collection: about 1.4%.

SMILES	CSN deneddyl inh	IDE cell activ	HNF4A DNA FP	IDE inh	TPT1 inhibitor
O=C(O)c1ccc(N/N=C/c2cc3ccccc3nc2Cl)cc1	2	4	10	4	20
CC(C)(C)c1ccc(Oc2ccc(N)cn2)cc1	-78	nt	64*	0	5
CCc1ccc2c(c1)c1nc(C)sc1n2CC	54*	-6	-3	7	3
COC(=O)Cn1cnc2sc3c(c2c1=O)CCCC3	-4	-2	-3	2	-5
Cc1cccc(Nc2nn3c(=O)c4ccccc4nc3s2)c1	31	0	75*	8	1
COC(=O)c1c(NC(=O)c2ccco2)sc2c1CCC2	-3	11	64*	6	4
CC(C)CN(CC(C)C)C1=N/C(=C\c2ccco2)C(=O)N1c1ccccc1	39*	3	1	7	10
CCOC(=O)c1cc(N)cc([N+](=O)[O-])c1	0	2	0	-1	-3
Cc1ccc2nc(C)cc(NCCO)c2c1	77*	2	0	-1	-1
C#CCOCCOCCOCCNc1nc(N2CCN(C(=O)C([C@@H](C)O)n3cc([C@@H](N)CCCCN)nn3)CC2)nc(N2CCN(C(=O)[C@H](CO)n3cc([C@@H](N)C(C)C)nn3)CC2)n1 (stereo partly drawn)	25	5	78*	-4	nt
COc1ccccc1-c1nnc(SCC(=O)c2c(N)n(C3CC3)c(=O)[nH]c2=O)o1	-10	4	0	0	nt
Cc1ccccc1-n1c(SCC(N)=O)nc2sc(-c3ccccc3)cc2c1=O	1	-1	-1	0	-3
CCc1cccc(Nc2cnn(C34C[C@@H]5C[C@@H](CC(CC(=O)O)(C5)C3)C4)c(=O)c2Cl)c1	1	-22	0	21*	2
CCCCCNC(=O)C(c1ccncc1)n1c(=O)c(-c2cc3ccccc3[nH]2)nc2ccccc21 (stereo not drawn)	8	nt	0	nt	nt
CC1=C(C(=O)N(C(C)C)C(C)C)CC(CC(=O)NCc2cccc3ccccc23)C(=O)N1CCC1=CCCCC1 (stereo not drawn)	3	nt	-2	nt	nt
Cc1cccnc1C(NC(=O)C1CCN(CCCc2ccccc2)CC1)c1ccc(F)cc1 (stereo not drawn)	-5	nt	-1	nt	nt
CCOC(=O)CSc1nnc(CSc2nc3sc4c(c3c(=O)[nH]2)CCCC4)n1-c1ccccc1	-10	3	34*	10	-2
CCN1CCc2c(sc(NC(=O)c3ccc(S(=O)(=O)N(C)CC4CCCO4)cc3)c2C(N)=O)C1 (stereo not drawn)	-4	5	2	2	9
N=c1oc2ccc(Br)cc2cc1C(=O)NCc1ccc(F)cc1	6	-2	-1	0	1
COC(=O)[C@@]12C[C@@H](CC(=O)N3CCC(c4ccccc4)CC3)C(=O)N(Cc3ccco3)C1=CCC(C)(C)C2	121*	nt	4	nt	nt
COc1ccc(CNc2nc3ccccc3n2CCN2CCOCC2)cc1	1	18*	-3	-2	-2
COc1ccc2c(c1)CSC(c1ccccc1)C2=O (stereo not drawn)	3	nt	6	nt	nt
COc1ccc(NC(=S)N2CCC(NC(=O)c3ccco3)CC2)cc1	0	6	0	1	0
Cc1cc(C)n2c(NC3CCCCC3)c(CC(C)C)nc2n1	-1	nt	108*	nt	nt
COc1ccc(NC(=O)CCc2nnc3ccc(NCc4ccco4)nn23)cc1	0	1	1	5	-2
SMILES	CSN deneddyl inh	IDE cell activ	HNF4A DNA FP	IDE inh	TPT1 inhibitor
Oc1cc(Br)ccc1C=Nc1ccc(N2CCCCC2)cc1	-2	2	37*	-2	0
COc1cc(OC)cc(C2=Cc3ccccc3C(CC(C)=O)N2c2ccc(C#CCCO)cc2)c1 (stereo not drawn)	0	nt	4	nt	nt
O=C1c2ccccc2C(=O)N1C1C(=O)N2CCSC12C(=O)OCc1ccccc1 (stereo not drawn)	1	3	4	nt	nt
O=C(N/N=C/c1ccc(Br)s1)c1ccco1	-4	0	-2	-1	2
CCCCOCCCNC(=O)C[C@@H]1C[C@@]2(C(=O)OC)CC(C)(C)CC=C2N(Cc2ccccc2)C1=O	2	nt	1	nt	nt
CCOC(=O)C1=C(CSc2nc(-c3ccccc3)ccc2C#N)OC(N)=C(C#N)C1c1ccc(OC)cc1 (stereo not drawn)	20	-7	39*	3	23
Cc1cc(NC(=O)c2cc(-c3ccccn3)nc3ccc(Br)cc23)no1	44*	9	4	-4	-1
COc1ccc(N2C(=O)/C(=C\c3ccco3)N=C2SCC(=O)NC(C)C)cc1Cl	0	2	4	-5	11
NC(=O)c1ccc(NC(=O)COC(=O)/C=C/c2ccc(Br)o2)cc1	48*	-1	-22	2	nt
CCOC(=O)C(=C1Nc2ccccc2N1)n1c(-c2cccnc2)nc2ccccc21	0	nt	-3	nt	nt
COCCNC(=O)CSc1cc(-c2ccccc2)c2ccc(OC)cc2n1	0	-11	2	5	2
COc1ccc(Br)cc1C(=O)Nc1cccc(-c2nnc(-c3ccco3)o2)c1	115*	-5	49*	2	0
Clc1ccccc1Cn1c(/C=C/c2ccco2)nc2ccccc21	36*	-2	18	10	16
O=C(CSc1nnc(-c2ccco2)o1)c1ccccc1	9	1	2	1	1
CCCCn1c(N)c(S(=O)(=O)c2ccc(C)cc2)c2nc3ccccc3nc21	39*	6	5	-5	-2
O=C(NCc1n[nH]c(=S)n1-c1ccc(F)cc1)c1ccc(S(=O)(=O)N2CCOCC2)cc1	1	3	32*	3	-2
N=c1c(S(=O)(=O)c2ccc(Cl)cc2)cc2c(=O)n3ccccc3nc2n1Cc1ccco1	40*	7	5	7	8
CS(=O)(=O)c1ccc(Cl)c(NC(=O)CSc2n[nH]c(-c3cccs3)n2)c1	-6	-4	-3	6	nt
Fc1ccc2[nH]c3c(N4CCN(C5CCCCC5)CC4)ncnc3c2c1	nt	nt	nt	20*	0
COc1ccc(CCN(C)Cc2ccc(C(=O)Nc3ccccc3)cc2)cc1OC	0	5	1	1	-1
CN(C)c1ccc(-c2csc(C(O)c3cccc(Cl)c3)n2)cc1 (stereo not drawn)	2	nt	1	nt	nt
CC1(C)Cc2ccccc2C2CC(O)C(=O)N21 (stereo not drawn)	1	4	35*	4	1
CCOC(=O)[C@]12CCC=C1N(Cc1ccc3c(c1)OCO3)C(=O)[C@H](CC(=O)NCc1cccs1)C2	1	nt	-1	nt	nt
